This is an account of results in ChEMBL document CHEMBL4834436, “Discovery of the S1P2 Antagonist GLPG2938 (1-[2-Ethoxy-6-(trifluoromethyl)-4-pyridyl]-3-[[5-methyl-6-[1-methyl-3-(trifluoromethyl)pyrazol-4-yl]pyridazin-3-yl]methyl]urea), a Preclinical Candidate for the Treatment of Idiopathic Pulmonary Fibrosis” (J Med Chem, 2021).

Molecules are shown by their SMILES.

Series [1] can be described thus: Intrinsic clearance unbound in human liver microsomes at 1 uM […] by LC-MS/MS analysis. The series is classed as ADME, Microsome. (Microsomes from liver hold many membrane-bound enzymes, among them those of drug oxidation.)
Series [2] has as its target T1, Sphingosine 1-phosphate receptor 2 (Homo sapiens, UniProt O95136). In words: Antagonist activity at human S1P2 receptor expressed in CHO cells assessed as EC80 S1P-induced calcium flux measured for 3 mins by fluorescence assay. The series is classed as functional, cell-based. Summed up:
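Same dye-loaded, starved human S1P2-CHO cells; after agonist readout, 15 min at 37 °C, then stimulated with S1P at EC80, fluorescence read 3 min. Max/baseline ratio normalized to vehicle and S1P EC80. 10-point 1/3 dilutions from 20 μM final; IC50 derived; geometric mean of ≥2 runs.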
On the technique in general: A change in cytosolic calcium serves as a functional read-out for many receptors and channels.

The nature of series [3]: Intrinsic clearance unbound in mouse liver microsomes at 1 uM […] by LC-MS/MS analysis. The series is classed as ADME, Microsome.
In series [4] the target is T1, Sphingosine 1-phosphate receptor 2. Put plainly: Antagonist activity at recombinant human S1P2 receptor in HFL1 cells assessed as inhibition of EC80 S1P-induced IL8 release incubated for 16 to 24 hrs in absence of HSA by ELISA. The series is classed as functional, cell-based. Summed up: (§1)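 HFL-1 lung fibroblasts seeded in 96- or 384-well plates, then medium replaced by starvation medium with 1% heat-inactivated FBS, ±1.95% HSA (2% HSA condition), 16–24 h. 10-point 1/3 dilutions, 30 μM top final, 1 h, then S1P at EC80 (without HSA: 1 μM 96-well or 0.5 μM 384-well; with HSA: 5 or 2 μM).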

Series [5] has the same target. Put plainly: Antagonist activity at recombinant human S1P2 receptor expressed in CHO cells assessed as EC80 S1P-induced activation incubated for 4 hrs in presence of [35S]GTPgammaS by Topcount reader. The series is classed as functional, cell-based. Summed up:
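Membranes from stable lines overexpressing recombinant human S1P2, preincubated with PVT-WGA SPA beads, mixed with compound serial dilutions, [35S]GTPγS and S1P at EC80. Incubated 4 h at room temperature, centrifuged, scintillation counted. Antagonist mode; IC50 as geometric mean of ≥2 runs.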
Background: Binding of GTPγS marks nucleotide exchange on a G protein.

The target is the same in series [6]. In words: Agonist activity at human S1P2 receptor expressed in CHO cells assessed as calcium flux measured for 3 mins by fluorescence assay. The series is classed as functional, cell-based. The conditions noted are these: read-out: IC50 (the source's name). Summed up: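 CHO cells stably overexpressing human S1P2, seeded overnight at 37 °C/5% CO2, washed and starved 1 h in F-12 with 0.1% fatty-acid-free BSA, loaded with Fluo 8 dye with 5 mM probenecid. Compound added, fluorescence read 3 min; max/baseline ratio normalized to vehicle and S1P EC100. 10-point 1/3 dilutions from 23.3 μM final; EC50 derived; geometric mean of ≥2 runs.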

For series [7] the target is unchanged. In words: Antagonist activity at recombinant human S1P2 receptor in HFL1 cells assessed as inhibition of EC80 S1P-induced IL8 release incubated for 16 to 24 hrs in presence of 2% HSA by ELISA. The series is classed as functional, cell-based. Summed up:
as §1

Series [8] has the same target. Put plainly: Antagonist activity at recombinant human S1P2 receptor in HFL1 cells assessed as inhibition of EC80 S1P-induced IL8 release measured as unbound concentration incubated for 16 to 24 hrs in presence of 2% HSA by ELISA. Conditions: filed as antagonist, time 16-24 hrs; call rule not given here. The series is classed as functional, cell-based. The gist of the method: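 IL8 IC50 from the 2% HSA condition converted to free IC50 = IC50 × fu,medium, where fu,medium is estimated from human plasma protein binding fraction unbound and the serum percentage used in the assay.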

T1 sequence (O95136 whole entry): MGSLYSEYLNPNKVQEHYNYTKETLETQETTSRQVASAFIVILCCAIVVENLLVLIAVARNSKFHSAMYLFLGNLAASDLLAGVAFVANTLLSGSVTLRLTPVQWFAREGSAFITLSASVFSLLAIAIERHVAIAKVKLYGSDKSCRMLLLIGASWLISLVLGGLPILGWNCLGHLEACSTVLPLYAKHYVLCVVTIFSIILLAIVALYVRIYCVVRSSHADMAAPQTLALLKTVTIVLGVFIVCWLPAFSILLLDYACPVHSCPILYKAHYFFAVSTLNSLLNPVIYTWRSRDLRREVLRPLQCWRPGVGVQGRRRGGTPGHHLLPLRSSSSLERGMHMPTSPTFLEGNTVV

A word on the IC50: it is the concentration at which inhibition is half-maximal. For `CCOc1cc(NC(=O)NCc2cc(C)c(N3CC(C)OC(C)C3)cn2)cc(Cl)n1` (stereo unspecified), the CL free came to 125 mL/min/kg in series [1] and 500 mL/min/kg in series [3]. The values for the IC50 in series [2], in series [4] and in series [5] were 0.016 µM, 105 nM and 105 µM, respectively.
Consider `Cc1cc(C#N)nc(NNC(=O)Nc2cc(Cl)nc(Cl)c2)c1`, for which, in series [2], the IC50 was above 6.6 µM. Also, in series [6], the EC50 is above 23 µM.
As for `Cc1cc(CNC(=O)Nc2cc(OCCO)nc(C(F)(F)F)c2)nnc1-c1cn(C)nc1C(F)(F)F`, the CL free in series [1] was below 23.3 mL/min/kg; in series [3], 102 mL/min/kg. Besides, the concentration for half-maximal inhibition (IC50) in series [7] is 0.81 µM; in series [2], 348 µM; in series [4], 704 nM; in series [5] it was 704 µM. In addition, the fIC50 in series [8] was determined as 87 nM.
For the compound `CCOc1nc(C)cc(NC(=O)NCc2cc(C)c(-c3cn(C)nc3C(F)(F)F)nn2)c1C#N`, the IC50 was above 30 µM in series [7], above 20 µM in series [2], above 20000 nM in series [4] and above 20000 µM in series [5]. In series [3], the CL free worked out at 2270 mL/min/kg.
As for `Cc1cc(NNC(=O)Nc2cc(Cl)nc(Cl)c2)nc(C(=O)N(C)C2CC2)c1`, in series [2], the half-maximal inhibitory concentration (IC50) is above 20 µM. In addition, the EC50 in series [6] is above 23 µM.
Consider `CCOc1nc(C#N)cc(NC(=O)NCc2cc(C)c(-c3cn(C)nc3C(F)(F)F)nn2)c1C`, for which the CL free in series [1] was below 35 mL/min/kg; in series [3], below 163 mL/min/kg. In addition, the IC50 in series [7] worked out at 0.017 µM; in series [2] it was 7.1 µM; in series [4], 24 nM; in series [5], 24 µM. The fIC50 in series [8] is 0.19 nM.
Take `Cc1cc(CNC(=O)Nc2cc(OCCN(C)C)nc(C(F)(F)F)c2)nnc1-c1cn(C)nc1C(F)(F)F`: the CL free in series [1] is 23.3 mL/min/kg; in series [3], below 90 mL/min/kg. Also, the IC50 in series [2] was 2140 µM; in series [4] it was above 10000 nM; in series [5], above 10000 µM.
For the compound `CCOc1nc(C)cc(NC(=O)NCc2cc(C)c(-c3cn(C)nc3C(F)(F)F)nn2)c1Cl`, the CL free in series [1] was below 25 mL/min/kg; in series [3], 250 mL/min/kg. Also, the IC50 came out at 0.049 µM in series [7], 8.7 µM in series [2], 26 nM in series [4] and 26 µM in series [5]. The fIC50 in series [8] is 0.55 nM.
On to `Cc1cc(NNC(=O)Nc2cc(Cl)nc(Cl)c2)nc(-c2cnn(C)c2)c1`, for which the IC50 was above 2.1 µM in series [2] and 3.1 µM in series [5]. Besides, the EC50 in series [6] was above 23 µM.
In the case of `Cc1cc(CNC(=O)Nc2cc(Cl)nc(Cl)c2)ncc1-c1cn(C)nc1C`, the IC50 was 0.3 µM in series [2], 0.77 nM in series [4] and 0.77 µM in series [5]. Besides, the CL free in series [3] turned out to be 200 mL/min/kg.
As to `Cc1cc(CNC(=O)Nc2cc(C(F)(F)F)nc(OCCO)c2C)nnc1-c1cn(C)nc1C(F)(F)F`, the IC50 was 0.256 µM in series [7], 84 µM in series [2], 160 nM in series [4] and 169 µM in series [5]. The compound also had a CL free in series [3] of 91.7 mL/min/kg. Besides, in series [8], the fIC50 came out at 5.4 nM.
Take `Cc1cc(CNC(=O)Nc2cc(OCC(O)CO)nc(C(F)(F)F)c2)nnc1-c1cn(C)nc1C(F)(F)F` (stereo unspecified): the CL free in series [1] is 31.7 mL/min/kg; in series [3] it was below 76.7 mL/min/kg. Further, the IC50 in series [7] was above 10 µM; in series [2], above 6.61 µM; in series [4], above 11000 nM; in series [5] it was above 11000 µM.
On to `COCCOc1cc(NC(=O)NCc2cc(C)c(-c3cn(C)nc3C(F)(F)F)nn2)cc(Cl)n1`, for which the CL free is below 23.3 mL/min/kg in series [1] and 317 mL/min/kg in series [3]. In addition, the IC50 was 3.22 µM in series [7], 412 µM in series [2], 640 nM in series [4] and 640 µM in series [5].
Turning to `Cc1cc(NNC(=O)Nc2cc(Cl)nc(Cl)c2)nc(-c2ccc(F)cc2)c1`, the IC50 in series [2] is 1.3 µM; in series [5], 6.2 µM. For the same compound, the EC50 in series [6] is above 23 µM.
`Cc1cc(NNC(=O)Nc2cc(Cl)nc(Cl)c2)nc(C(=O)NC2CC2)c1`: in series [2], the concentration for half-maximal inhibition (IC50) is 4.5 µM. In series [6], the EC50 is above 23 µM.
On to `CCOc1nc(Cl)cc2nc(NCc3cc(C)c(-c4cn(C)nc4C)cn3)[nH]c12`, for which the IC50 came out at 0.033 µM in series [2], 2.25 nM in series [4] and 2.25 µM in series [5]. In series [3], the CL free worked out at 1370 mL/min/kg.
Turning to `Cc1cc(CNC(=O)c2cc3c(Cl)nc(Cl)cc3[nH]2)ncc1-c1cn(C)nc1C`, the IC50 was determined as 0.89 µM in series [2], 1.3 nM in series [4] and 1.3 µM in series [5]. In addition, the CL free in series [3] came to 633 mL/min/kg.
In the case of `Cc1cc(CNC(=O)Nc2cc(Cl)cc(Cl)c2)ncc1-c1cn(C)nc1C`, the IC50 was 0.16 µM in series [2], 0.3 nM in series [4] and 0.3 µM in series [5]. This compound displayed a CL free in series [3] of 2650 mL/min/kg.
Turning to `Cc1cc(NNC(=O)Nc2cc(Cl)nc(Cl)c2)ncc1-c1ccn(C)n1`, the results for the half-maximal inhibitory concentration (IC50) in series [2] and in series [5] were 4 µM and 9.3 µM, respectively. In series [6], the EC50 is above 23 µM.
Take `Cc1cc(CO)nc(NNC(=O)Nc2cc(Cl)nc(Cl)c2)c1`: the IC50 was above 6.6 µM in series [2] and 31 µM in series [5]. For the same compound, the EC50 in series [6] is above 23 µM.
For the compound `Cc1cc(CNc2nc3cc(Cl)c(Cl)cc3[nH]2)ncc1-c1cn(C)nc1C`, the IC50 in series [2] is 0.009 µM; in series [4], 0.43 nM; in series [5], 0.43 µM. The compound also had a CL free in series [3] of 2580 mL/min/kg.
For the compound `Cc1cc(NNC(=O)Nc2cc(Cl)nc(Cl)c2)ncc1N(C)C`, the IC50 turned out to be 3.6 µM in series [2] and 5.3 µM in series [5]. For the same compound, in series [6], the EC50 was above 23 µM.
In the case of `CCOc1cc(NC(=O)NCc2cc(C)c(-c3cn(C)nc3C)cn2)cc(Cl)n1`, the half-inhibitory concentration (IC50) in series [2] stood at 0.04 µM; in series [4] it was 0.032 nM; in series [5] it was 0.32 µM. The CL free in series [3] stood at 700 mL/min/kg. In series [6], the EC50 amounted to 4.7 µM.
As to `CCOc1cc(NC(=O)NCc2cc(C)c(Nc3cn(C)nc3C)cn2)cc(C(F)(F)F)n1`, the CL free was 267 mL/min/kg in series [1] and 867 mL/min/kg in series [3]. For the same compound, the IC50 in series [2] was found to be 0.012 µM; in series [4], 55 nM; in series [5] it was 55 µM.
Consider `Cc1cc(NNC(=O)Nc2cc(Cl)nc(Cl)c2)ncc1C#N`, for which the IC50 was determined as 6 µM in series [2] and 7 µM in series [5]. In series [6], the EC50 was above 23 µM.
In the case of `Cc1cc(CNC(=O)Cc2ccc(Cl)c(Cl)c2)ncc1-c1cn(C)nc1C`, the IC50 in series [2] is above 19 µM; in series [5] (cho) it was “Not Active”. The CL free in series [3] was found to be 3770 mL/min/kg.
Turning to `Cc1cc(CNC(=O)c2cc(Cl)nc(Cl)c2)ncc1-c1cn(C)nc1C`, the 50% inhibitory concentration (IC50) was above 19 µM in series [2], above 100 nM in series [4] and above 100 µM in series [5]. In series [3], the CL free stood at 85 mL/min/kg.
For the compound `Cc1cc(CNC(=O)c2cc3c(Cl)cc(Cl)cc3[nH]2)ncc1-c1cn(C)nc1C`, the figures for the IC50 in series [2], in series [4] and in series [5] were 0.11 µM, 0.61 nM and 0.61 µM, respectively. In addition, the CL free in series [3] is above 783 mL/min/kg.
For the compound `Cc1cc(NNC(=O)Nc2cc(Cl)nc(Cl)c2)nc(C(=O)N(C)C)c1`, in series [2], the IC50 is above 19 µM. Also, the EC50 in series [6] was above 23 µM.
